In ChEMBL document CHEMBL1212757, “A single mutation in enzyme I of the sugar phosphotransferase system confers penicillin tolerance to Streptococcus gordonii” (2010):
Values after ≈ are worked out from the molar mass of the structure shown. Active and inactive are the calls of the source. The calls are words filed in the database; no cut-off is given here.

Assays:
[1] = system: Streptococcus gordonii; experiment: Antimicrobial activity against wild type streptomycin-susceptible Streptococcus gordonii assessed as bacterial count at 2 ug/ml after 24 hrs by macrodilution method; type: functional
Outline: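 Time-kill assay: exponentially growing cultures in BHI broth at 37°C without aeration. Penicillin G was added at 2 μg/ml when OD600 reached 0.2 (about 1 × 10^8 CFU/ml). Viable counts were taken on agar plates, and the result is the loss of log10 CFU/ml after 24 h of exposure.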

[2] = system: Streptococcus gordonii; experiment: Antimicrobial activity against […] and streptomycin-resistant Streptococcus gordonii Tol1 harboring Tol1 mutation in ptsI assessed as bacterial count at 2 ug/ml after 24 hrs by macrodilution assay; type: functional
[3] = system: Streptococcus gordonii; experiment: Antimicrobial activity against erythromycin- and streptomycin-resistant Streptococcus gordonii Tol1 harboring R483P mutation in ptsI assessed as bacterial count at 2 ug/ml after 24 hrs by macrodilution technique; type: functional
[4] = system: Streptococcus gordonii; experiment: Antimicrobial activity against wild type streptomycin-susceptible Streptococcus gordonii after 24 hrs by macrodilution method; type: functional
Outline: (§1)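 MIC by standard broth macrodilution; streptococci grown at 37°C in BHI broth without aeration.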

[5] = system: Streptococcus gordonii; experiment: Antimicrobial activity against […] and streptomycin-resistant Streptococcus gordonii Tol1 harboring Tol1 mutation in ptsI after 24 hrs by macrodilution assay; type: functional; details: Tol1, 24 h; outline: as §1
[6] = system: Streptococcus gordonii; experiment: Antimicrobial activity against wild type streptomycin-susceptible Streptococcus gordonii harboring P483R mutation in ptsI assessed as bacterial count at 2 ug/ml after 24 hrs by macrodilution technique
[7] = system: Streptococcus gordonii; experiment: Antimicrobial activity against wild type streptomycin-susceptible Streptococcus gordonii assessed as decrease in [14C]glucose uptake at 2 ug/ml after 60 mins by liquid scintillation counting; type: functional, organism-based
Outline: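 Cells were grown in BHI to OD550 of about 0.3, then exposed to penicillin at 2 μg/ml for 20, 40 or 60 min. They were washed in PBS-5 mM MgCl2, concentrated, and preincubated for 10 min at 35°C. Uptake was started with 20 mM stock [14C]glucose (600 dpm/nmol). Timed aliquots went into cold stop buffer, were filtered on glass fiber, and were counted by scintillation. A 4°C high-dilution sample corrected for nonspecific binding.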

[8] = system: Streptococcus gordonii; experiment: Antimicrobial activity against wild type streptomycin-susceptible Streptococcus gordonii harboring […] mutation in ptsI assessed as decrease in [14C]glucose uptake at 2 ug/ml after 60 mins by liquid scintillation counting; type: functional, organism-based
Outline: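 Cells grown in BHI to OD550 ca 0.3, exposed to 2 μg/ml penicillin for 20, 40 or 60 min, washed in PBS-5 mM MgCl2, preincubated 10 min at 35°C; uptake started with [14C]glucose (600 dpm/nmol), aliquots diluted in cold stopping buffer, filtered on glass fibre, counted by liquid scintillation; 4°C high-dilution adsorption control.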

[9] = system: Streptococcus gordonii; experiment: (§2) Antimicrobial activity against wild type streptomycin-susceptible Streptococcus gordonii infected in Wistar rat assessed as decrease in bacterial infection at 300000 U/kg, sc administered 16 hrs after infection every 12 hrs for 2 days measured within 3 days post last dose; type: functional, organism-based
Outline: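 Female Wistar rats carried sterile aortic vegetations. After 24 h they were challenged i.v. with 10^7 CFU of exponential-phase streptococci in 0.5 ml saline. From 16 h post-inoculation, procaine penicillin 300,000 U/kg was given s.c. every 12 h for 2 days. Untreated controls were killed at therapy onset, and treated rats 12 h after the trough of the last dose. Vegetations were weighed and plated for CFU.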

[10] = system: Streptococcus gordonii; experiment: as §2, with “gordonii harboring […] mutation in ptsI” for “gordonii”; type: functional, organism-based
[11] = system: Streptococcus gordonii; experiment: (§3) Antimicrobial activity against penicillin- and streptomycin-resistant Streptococcus gordonii Tol1 harboring Tol1 mutation infected in Wistar rat assessed as protection against bacterial infection at 300000 U/kg, sc administered 16 hrs after infection every 12 hrs for 2 days measured within 3 days post last dose; type: functional, organism-based
[12] = system: Streptococcus gordonii; experiment: as §3, with “against erythromycin-” for “against penicillin-”, “harboring R483P” for “harboring Tol1”, “mutation in ptsI” for “mutation”; type: functional, organism-based

| Structure (SMILES) | Activity [1] [log10CFU/ml] | Activity [2] [log10CFU/ml] | Activity [3] [log10CFU/ml] | MIC [4] [ng/mL] | MIC [5] [ng/mL] | Activity [6] [log10CFU/ml] | inhibition [7] | inhibition [8] | inhibition [9] | inhibition [10] | inhibition [11] | Activity [12] |
| --- | --- | --- | --- | --- | --- | --- | --- | --- | --- | --- | --- | --- |
| C[C@@H](O)[C@H]1C(=O)N2C(C(=O)O)=C(SCCNC=N)C[C@H]12 [IMIPENEM ANHYDROUS] | 6.1 | 2 | 5.3 | 4 (≈ 0.0134 µM) | 4 (≈ 0.0134 µM) | 2.1 |  |  |  |  |  |  |
| CC1(C)S[C@@H]2[C@H](NC(=O)Cc3ccccc3)C(=O)N2[C@H]1C(=O)O [PENICILLIN G] | 4.5 | 0.6 | 3.9 | 8 (≈ 0.0239 µM) | 8 (≈ 0.0239 µM) | 0.7 | Active | Active | Active | inactive | inactive | Active |
